Reference: ChEMBL document CHEMBL1124865, “Synthesis and biological evaluation of a series of parenteral 3'-quaternary ammonium cephalosporins” (J Med Chem, 1990)
≈ marks a conversion by molar mass, not a printed value.

Tests used:
[1] = system: Enterobacter cloacae; assay: Antibacterial activity against Enterobacter cloacae 265A; assay type: functional; conditions: Enterobacter cloacae; read-out: MIC
[2] = system: Escherichia coli; assay: Antibacterial activity against Escherichia coli EC14; assay type: functional; conditions: Escherichia coli; read-out: MIC
[3] = system: Enterobacter cloacae; assay: Antibacterial activity against Enterobacter cloacae EB5; assay type: functional; conditions: Enterobacter cloacae; read-out: MIC
[4] = system: Escherichia coli; assay: Antibacterial activity against Escherichia coli TEM; assay type: functional; conditions: Escherichia coli; read-out: MIC
[5] = system: Klebsiella pneumoniae; assay: microbe, parasite or virus in culture; assay type: functional; conditions: Klebsiella pneumoniae; read-out: MIC
[6] = system: Klebsiella pneumoniae; assay: Antibacterial activity against Klebsiella pneumoniae X26; assay type: functional; conditions: Klebsiella pneumoniae; read-out: MIC
[7] = system: Pseudomonas aeruginosa; assay: Antibacterial activity against Pseudomonas aeruginosa X528; assay type: functional; conditions: Pseudomonas aeruginosa; read-out: MIC
[8] = system: Pseudomonas aeruginosa; assay: Antibacterial activity against Pseudomonas aeruginosa PS18; assay type: functional; conditions: Pseudomonas aeruginosa; read-out: MIC
[9] = system: Staphylococcus aureus; assay: Antibacterial activity against penicillin G resistance Staphylococcus aureus; assay type: functional; conditions: Staphylococcus aureus; read-out: MIC
[10] = system: Staphylococcus aureus; assay: Antibacterial activity against penicillin G susceptible Staphylococcus aureus; assay type: functional; conditions: Staphylococcus aureus; read-out: MIC
[11] = system: Streptococcus pneumoniae; assay: Antibacterial activity against Streptococcus pneumoniae; assay type: functional; conditions: Streptococcus pneumoniae; read-out: MIC
[12] = system: Serratia marcescens; assay: Antibacterial activity against Serratia marcescens SE3; assay type: functional; conditions: Serratia marcescens; read-out: MIC
[13] = system: Enterococcus faecium; assay: Antibacterial activity against Enterococcus faecium; assay type: functional; conditions: Enterococcus faecium; read-out: MIC
[14] = system: Streptococcus pyogenes; assay: Antibacterial activity against Streptococcus pyogenes
[15] = Terminal half life in dogs at the dose of 15 mg/kg.; assay type: ADME, organism-based, Canis lupus familiaris; design: dose 15 mg/kg; conditions: dog, in vivo
Summary of the method: (§1)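 Overnight-fasted female mongrel dogs with a Foley bladder catheter; bolus into the cephalic vein. Plasma and urine collected before dosing and over 24 h after. Antibacterial activity measured by microbiological assay.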

[16] = Terminal half life in dogs at the dose of 30 mg/kg.; assay type: ADME, organism-based, Canis lupus familiaris; design: dose 30 mg/kg; conditions: dog, in vivo; summary of the method: as §1
[17] = system: Canis familiaris; assay: Percent of dose in dogs urine at the dose of 15 mg/kg.; assay type: functional, Canis lupus familiaris; summary of the method: as §1
[18] = system: Canis familiaris; assay: Percent of dose in dogs urine at the dose of 30 mg/kg.; assay type: functional, Canis lupus familiaris; summary of the method: as §1
[19] = system: Escherichia coli; assay: In vitro relative hydrolysis rate against Escherichia coli IIIa; assay type: functional
Summary of the method: (§2)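 Spectrophotometric hydrolysis at 265 nm, substrate exposed to partially purified cell-free β-lactamase preparations; rate expressed as percentage of the cephaloridine rate.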

[20] = system: Enterobacter cloacae; assay: In vitro relative hydrolysis rate against Enterobacter Ia; assay type: functional; summary of the method: as §2
[21] = organism: Cavia porcellus; assay: In vitro relative anticholinergic potential in isolated guinea pig trachea; assay type: functional
Summary of the method: (§3)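 Guinea pig trachea in Krebs' solution at 37.5 °C, 95% O2/5% CO2, pH 7.4, 2 g resting tension. Cumulative carbachol log dose-response curve (3-fold steps) run before and 30 min after adding antagonist at 1 mM. […] Tukey test on log2 dose ratios.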

[22] = organism: Cavia porcellus; assay: In vitro relative anticholinergic activity in isolated guinea pig trachea; assay type: functional; conditions: read-out: pA2 (converted); summary of the method: as §3
[23] = system: Klebsiella pneumoniae; assay: In vitro relative hydrolysis rate against Klebsiella IV; assay type: functional; summary of the method: as §2
[24] = system: Pseudomonas aeruginosa; assay: In vivo efficacy against Pseudomonas aeruginosa infected mice treated at 1 hr and 5 hr post infection; assay type: functional; conditions: Pseudomonas aeruginosa; read-out: ED50
[25] = system: Staphylococcus aureus; assay: In vivo efficacy against Staphylococcus aureus infected mice treated at 1 hr and 5 hr post infection; assay type: functional; conditions: Staphylococcus aureus; read-out: ED50
[26] = system: Escherichia coli; assay: In vivo efficacy against Escherichia coli infected mice treated at 1 hr and 5 hr post infection; assay type: functional; conditions: Escherichia coli; read-out: ED50
[27] = system: Escherichia coli; assay: In vivo efficacy against Escherichia coli infections in mice; assay type: functional; conditions: Escherichia coli; read-out: MIC
[28] = system: Pseudomonas aeruginosa; assay: In vivo efficacy against Pseudomonas aeruginosa infections in mice; assay type: functional; conditions: Pseudomonas aeruginosa; read-out: MIC
[29] = system: Staphylococcus aureus; assay: In vivo efficacy against Staphylococcus aureus infections in mice; assay type: functional; conditions: Staphylococcus aureus; read-out: MIC
[30] = system: Pseudomonas aeruginosa; assay: In vitro relative hydrolysis rate against Pseudomonas Id; assay type: functional; summary of the method: as §2
[31] = system: Staphylococcus aureus; assay: In vitro relative hydrolysis rate against Staphylococcus aureus; assay type: functional; summary of the method: as §2
[32] = system: Streptococcus pyogenes; assay: Antibacterial activity against Streptococcus pyogenes; assay type: functional; conditions: Streptococcus pyogenes; read-out: MIC
[33] = In vitro dose required for anticholinergic activity in isolated guinea pig trachea; assay type: functional
[34] = Terminal half life in Rhesus monkeys at the dose of 30 mg/kg.; assay type: ADME, organism-based, Macaca mulatta; design: dose 30 mg/kg; conditions: rhesus monkey, in vivo
Summary of the method: (§4)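 Male rhesus monkeys dosed intravenously at 30 mg/kg. Plasma sampled from 0.08–0.1 h up to 6–8 h; urine collected over 0–6/8 and 6/8–24 h. Samples measured by microbiological assay.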

[35] = Terminal half life in dogs at the dose of 10 mg/kg.; assay type: ADME, organism-based, Canis lupus familiaris; design: dose 10 mg/kg; conditions: dog, in vivo; summary of the method: as §1
[36] = Terminal half life in dogs at the dose of 20 mg/kg.; assay type: ADME, organism-based, Canis lupus familiaris; design: dose 20 mg/kg; conditions: dog, in vivo; summary of the method: as §1
[37] = system: Monkey; assay: Percent of dose in Rhesus monkeys urine at the dose of 30 mg/kg.; assay type: functional, Cercopithecidae; summary of the method: as §4
[38] = Terminal half life in Rhesus […] the dose of 30 mg/kg.; assay type: ADME, organism-based, Macaca mulatta; design: dose 30 mg/kg; conditions: rhesus monkey
Summary of the method: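 Male rhesus monkeys, 4 per compound, given a single intravenous dose of 30 mg/kg. […] Plasma and urine antibiotic levels measured by microbiological assay. Terminal half-life reported in min.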

Structure (SMILES)	MIC [1]	MIC [2]	MIC [3]	MIC [4]	MIC [5]	MIC [6]	MIC [7]	MIC [8]	MIC [9]	MIC [10]	MIC [11]	MIC [12]	MIC [13]	RAP [21]	MIC [32]	Dose [37]	other results
CO/N=C(\C(=O)N[C@@H]1C(=O)N2C(C(=O)[O-])=C(C[n+]3cccc4ncccc43)CS[C@H]12)c1csc(N)n1	8 µg/mL (≈ 15.2 µM)	0.06 µg/mL (≈ 0.114 µM)	0.25 µg/mL (≈ 0.476 µM)	0.125 µg/mL (≈ 0.238 µM)	4 µg/mL (≈ 7.61 µM)	0.06 µg/mL (≈ 0.114 µM)	4 µg/mL (≈ 7.61 µM)	8 µg/mL (≈ 15.2 µM)	4 µg/mL (≈ 7.61 µM)	2 µg/mL (≈ 3.81 µM)	0.06 µg/mL (≈ 0.114 µM)	0.5 µg/mL (≈ 0.951 µM)	> 128 µg/mL	–	–	–	MIC [14]: 0.03 µg/mL (≈ 0.0571 µM)
CO/N=C(\C(=O)N[C@@H]1C(=O)N2C(C(=O)[O-])=C(C[n+]3ccc4sccc4c3)CS[C@H]12)c1csc(N)n1	4 µg/mL (≈ 7.54 µM)	0.015 µg/mL (≈ 0.0283 µM)	0.06 µg/mL (≈ 0.113 µM)	0.03 µg/mL (≈ 0.0565 µM)	2 µg/mL (≈ 3.77 µM)	0.015 µg/mL (≈ 0.0283 µM)	2 µg/mL (≈ 3.77 µM)	4 µg/mL (≈ 7.54 µM)	2 µg/mL (≈ 3.77 µM)	1 µg/mL (≈ 1.88 µM)	0.015 µg/mL (≈ 0.0283 µM)	0.125 µg/mL (≈ 0.236 µM)	> 128 µg/mL	100	< 0.008 µg/mL	–	half-life [15]: 1.75 h; half-life [16]: 1.5 h; Dose [17]: 55%; Dose [18]: 58%; Hydrolysis rate [19]: 0.3; Hydrolysis rate [20]: 0.6; Kb [22]: 43.7 µM; Hydrolysis rate [23]: 3.4; ED50 [24]: 6.3 mg/kg; ED50 [25]: 0.4 mg/kg; ED50 [26]: 0.02 mg/kg; MIC [27]: < 0.008 µg/mL; MIC [28]: 2 µg/mL (≈ 3.77 µM); MIC [29]: 1 µg/mL (≈ 1.88 µM); Hydrolysis rate [30]: 0.3; Hydrolysis rate [31]: 7.8; Dose ratio [33]: 23.67
CO/N=C(\C(=O)N[C@@H]1C(=O)N2C(C(=O)[O-])=C(C[n+]3ccc4ncn(C)c4c3)CS[C@H]12)c1csc(N)n1	8 µg/mL (≈ 15.1 µM)	–	0.125 µg/mL (≈ 0.236 µM)	–	8 µg/mL (≈ 15.1 µM)	–	2 µg/mL (≈ 3.78 µM)	8 µg/mL (≈ 15.1 µM)	2 µg/mL (≈ 3.78 µM)	2 µg/mL (≈ 3.78 µM)	–	0.125 µg/mL (≈ 0.236 µM)	128 µg/mL (≈ 242 µM)	1	0.008 µg/mL (≈ 0.0151 µM)	52%	half-life [34]: 1.08 h; half-life [35]: 1.27 h; half-life [36]: 1.17 h
CC(C)(O/N=C(\C(=O)N[C@@H]1C(=O)N2C(C(=O)[O-])=C(C[n+]3ccccc3)CS[C@H]12)c1csc(N)n1)C(=O)O [CEFTAZIDIME]	64 µg/mL (≈ 117 µM)	–	–	–	1 µg/mL (≈ 1.83 µM)	–	2 µg/mL (≈ 3.66 µM)	4 µg/mL (≈ 7.32 µM)	–	–	–	0.5 µg/mL (≈ 0.915 µM)	> 128 µg/mL	1	–	64%	half-life [38]: 0.933 h
